Measurements from ChEMBL document CHEMBL1142319, “New antitumor imidazo[2,1-b]thiazole guanylhydrazones and analogues” (2008).
The source made the active and inactive calls. The calls are words filed in the database; no cut-off is given here.

Columns and labels:
HL-60 [1] = assay: Cell cycle arrest in human HL60 cells assessed as accumulation at G2/M phase at 2 uM; type: functional
Procedure, shortened: (§1)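 HL-60 cells kept in RPMI 1640 with 10% FBS and 2 mM glutamine at 37 °C, 5% CO2. Treated 24 h at 2 µM from DMSO stock diluted in medium. Cells fixed in cold 70% ethanol and stained with propidium iodide 50 µg/mL plus RNAase 10 µg/mL for 30 min. DNA profiles read by flow cytometry on ≥10 000 cells, and phase percentages calculated.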

HL-60 [2] = assay: Cell cycle arrest in human HL60 cells assessed as accumulation at G0/G1 phase at 2 uM; type: functional; procedure, shortened: as §1
Cancer cell lines [3] = assay: Inhibition of human non-small cell lung cancer cells; type: functional; details: for TGI: read-out: pTGI (converted)
Procedure, shortened: (§2)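 NCI 60-cell-line panel, with results grouped by tissue subpanel. Compounds dissolved in DMSO and tested at five 10-fold dilutions, top concentration 10^-4 M. Values given as -log molar concentration for 50% growth inhibition (pGI50), total growth inhibition (pTGI) and 50% cell kill (pLC50), with subpanel means calculated.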

Leukemia cell = assay: Inhibition of human leukemia cells; type: functional; details: for TGI: read-out: pTGI (converted); procedure, shortened: as §2
HL-60 [4] = assay: Cell cycle arrest in human HL60 cells assessed as accumulation at S phase at 2 uM; type: functional; procedure, shortened: as §1
HL-60 [5] = assay: Induction of cell death in human HL60 cells at 2 uM by propidium iodide staining method; type: functional
Procedure, shortened: (§3)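 HL-60 cells in RPMI 1640 with 10% FBS and 2 mM glutamine at 37 °C, 5% CO2, exposed for 24 h to compound diluted in medium from DMSO. Cells were counterstained with propidium iodide (5 µg/mL) for plasma membrane integrity and analysed by flow cytometry. The readout is the percentage of PI-positive cells.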

Melanoma cell = assay: Inhibition of human melanoma cells; type: functional; details: for TGI: read-out: pTGI (converted); procedure, shortened: as §2
Cancer cell lines [6] = assay: Inhibition of human colon cancer cells; type: functional; details: for TGI: read-out: pTGI (converted); procedure, shortened: as §2
HL-60 [7] = assay: Effect on cell growth in human HL60 cells assessed as cell number per mL at 2 uM; type: functional; design: scale not given here
Procedure, shortened: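 HL-60 cells in RPMI 1640 with 10% FBS and 2 mM glutamine, 37 °C, 5% CO2, doubling time about 24 h. Exposed 24 h to 2 µM compound diluted from DMSO into medium. Cells per mL counted with a Coulter counter.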

Cancer cell lines [8] = assay: Inhibition of human CNS cancer cells; type: functional; details: for TGI: read-out: pTGI (converted); procedure, shortened: as §2
Cancer cell lines [9] = assay: Inhibition of human renal cancer cells; type: functional; details: for TGI: read-out: pTGI (converted); procedure, shortened: as §2
Cancer cell lines [10] = assay: Inhibition of human ovarian cancer cells; type: functional; details: for TGI: read-out: pTGI (converted); procedure, shortened: as §2
Cancer cell lines [11] = assay: Inhibition of human breast cancer cells; type: functional; details: for TGI: read-out: pTGI (converted); procedure, shortened: as §2
Cancer cell lines [12] = assay: Inhibition of human prostate cancer cells; type: functional; details: for TGI: read-out: pTGI (converted); procedure, shortened: as §2
HL-60 [13] = assay: Cell cycle arrest in human HL60 cells assessed as accumulation at G2/M phase at 10 uM; type: functional
Procedure, shortened: (§4)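 HL-60 cells growing exponentially in RPMI 1640 with 10% FBS and 2 mM glutamine at 37 °C under 5% CO2. Compound was dissolved in DMSO, diluted in medium and applied for 24 h. Cells were fixed in cold 70% ethanol and stained with 50 µg/mL propidium iodide plus 10 µg/mL RNase for 30 min. DNA content was read by flow cytometry (≥10,000 cells) and the percentage of cells in each phase calculated.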

HL-60 [14] = assay: Induction of cell death in human HL60 cells at 10 uM by propidium iodide staining method; type: functional; procedure, shortened: as §3
HL-60 [15] = assay: Cell cycle arrest in human HL60 cells assessed as accumulation at S phase at 10 uM; type: functional; procedure, shortened: as §4
HL-60 [16] = assay: Cell cycle arrest in human HL60 cells assessed as accumulation at G0/G1 phase at 10 uM; type: functional; procedure, shortened: as §4
HL-60 [17] = assay: Effect on cell growth in human HL60 cells assessed as cell number per mL at 10 uM; type: functional
Procedure, shortened: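 HL-60 cells grown in RPMI 1640 with 10% FBS and 2 mM glutamine at 37 °C, 5% CO2 (doubling time about 24 h). Compound was taken from a DMSO stock, diluted in medium and applied for 24 h. Growth was assessed by Coulter cell counting, reported as cells/mL.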

HL-60 [18] = assay: Increase in peroxide formation in human HL60 cells at 5 uM after 3 hrs; type: functional, cell-based
Procedure, shortened: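 Intracellular peroxides measured in HL-60 cells after 3 h at 5 µM. Cells incubated with 5 µM DCF-DA for 30 min at 37 °C, then read by flow cytometry. Mean ± SEM of triplicates.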

HL-60 [19] = assay: Disruption of mitochondrial membrane potential in human HL60 cells at 5 uM after 1 hr; type: functional, cell-based
Procedure, shortened: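 HL-60 cells exposed to 5 µM for 1 h, then loaded with 40 nM DiOC6 for 40 min at 1 × 10⁶ cells/mL, 37 °C, in the dark. Mitochondrial membrane potential read by flow cytometry. Mean ± SEM of triplicate determinations.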

HL-60 [20] = assay: Effect on energy metabolism assessed as increase in AMP/ATP ratio in human HL60 cells at 5 uM after 3 hrs; type: functional, cell-based
Procedure, shortened: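 HL-60 cells treated 3 h with 5 µM. Adenine nucleotide levels measured and the AMP/ATP ratio calculated from them. Mean ± SEM of triplicate determinations.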

HL-60 [21] = assay: Induction of apoptosis in human HL60 cells assessed as chromatin condensation at 5 uM after 3 hrs; type: functional, cell-based
Procedure, shortened: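 HL-60 cells on glass coverslips treated 3 h with 5 µM. Cells fixed in 4% paraformaldehyde in PBS and stained with Hoechst 0.1 µg/mL. Nuclear morphology (chromatin condensation, apoptotic bodies) scored by fluorescence microscopy. Experiment repeated at least twice.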

[22] = target: T1, S-adenosylmethionine decarboxylase proenzyme (Homo sapiens) (UniProt P17707); assay: Inhibition of human S-adenosyl methionine decarboxylase in HL60 cells at 1 to 100 uM; type: cell-based; details: HL-60
T1 sequence (whole entry): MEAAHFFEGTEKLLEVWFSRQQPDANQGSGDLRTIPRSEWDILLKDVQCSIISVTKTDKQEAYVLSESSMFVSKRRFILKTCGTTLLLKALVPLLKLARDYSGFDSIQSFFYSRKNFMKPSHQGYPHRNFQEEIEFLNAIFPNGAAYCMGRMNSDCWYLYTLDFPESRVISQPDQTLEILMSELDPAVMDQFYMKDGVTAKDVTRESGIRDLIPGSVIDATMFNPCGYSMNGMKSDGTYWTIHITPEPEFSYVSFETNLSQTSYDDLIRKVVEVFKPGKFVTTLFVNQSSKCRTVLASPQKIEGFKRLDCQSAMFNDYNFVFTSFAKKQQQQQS

HL-60 [23] = assay: Induction of apoptosis in human HL60 cells assessed as caspase activity after 4 hrs; type: functional, cell-based
Procedure, shortened: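 HL-60 cells treated 4 h across a range of concentrations. DEVD-cleaving caspase (DEVDase) activity measured fluorimetrically in cell extracts. One typical experiment shown, repeated at least twice.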

HL-60 [24] = assay: Induction of cell death in human HL60 cells assessed as LDH release at 5 uM after 24 hrs; type: functional, cell-based
Procedure, shortened: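 HL-60 cells exposed 24 h to 5 µM. Medium aliquots collected and LDH activity determined spectrophotometrically from NADH at 340 nm. One typical experiment shown, repeated at least twice.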

| Compound | Activity (HL-60 [1]) [%] | Activity (HL-60 [2]) [%] | GI50 (Cancer cell lines [3]) [µM] | TGI (Cancer cell lines [3]) [µM] | GI50 (Leukemia cell) [µM] | Activity (HL-60 [4]) [%] | GI50 (Melanoma cell) [µM] | TGI (Melanoma cell) [µM] | GI50 (Cancer cell lines [6]) [µM] | TGI (Cancer cell lines [6]) [µM] | GI50 (Cancer cell lines [8]) [µM] | TGI (Cancer cell lines [8]) [µM] | GI50 (Cancer cell lines [9]) [µM] | TGI (Cancer cell lines [9]) [µM] | GI50 (Cancer cell lines [10]) [µM] | TGI (Cancer cell lines [10]) [µM] | GI50 (Cancer cell lines [11]) [µM] | TGI (Cancer cell lines [11]) [µM] | GI50 (Cancer cell lines [12]) [µM] | TGI (Cancer cell lines [12]) [µM] | also measured |
| --- | --- | --- | --- | --- | --- | --- | --- | --- | --- | --- | --- | --- | --- | --- | --- | --- | --- | --- | --- | --- | --- |
| Cc1cn2c(/C=N/NC(=N)N)c(-c3cc(Cl)sc3Cl)nc2s1 | 14.7 | 35.3 | 1.1 | 3.63 | 0.891 | 50 | 1.05 | 3.09 | 1.02 | 3.98 | 1.12 | 4.37 | 1.23 | 3.02 | 1.02 | 2.34 | 1.23 | 2.63 | 0.794 | 1.48 | TGI (Leukemia cell): 1.78 µM; Activity (HL-60 [5]): 7.4%; Activity (HL-60 [7]): 750 |
| Cc1cn2c(/C=N/NC(=N)NN)c(-c3ccc(Cl)c([N+](=O)[O-])c3)nc2s1 | 13.1 | 35 | 2.4 | 9.77 | 6.31 | 51.9 | 1.82 | 4.57 | 0.955 | 2.09 | 1.12 | 2.95 | 3.24 | 8.51 | 1.29 | 3.72 | 1.55 | 5.37 | 3.39 | 9.55 | Activity (HL-60 [5]): 7.8%; Activity (HL-60 [7]): 760 |
| CC(/C=N/NC(=N)N)=N\NC(=N)N [MITOGUAZONE] |  |  | 25.1 | 316 | 7.94 |  | 39.8 | 316 | 12.6 | 501 | 20 | 251 | 20 | 501 | 15.8 | 316 | 15.8 | 316 | 100 | 1580 | TGI (Leukemia cell): 631 µM; Activity (HL-60 [13]): 15.5%; Activity (HL-60 [14]): 5.2%; Activity (HL-60 [15]): 40.9%; Activity (HL-60 [16]): 43.6%; Activity (HL-60 [17]): 702 |
| COc1cc([N+](=O)[O-])c(OC)cc1-c1nc2sc(Cl)cn2c1/C=N\NC1=NCCN1 | 15.1 | 33.1 | 0.933 | 4.79 | 2.63 | 51.9 | 1.26 | 3.89 | 0.501 | 2.95 | 0.646 | 2.09 | 1.35 | 3.39 | 0.741 | 1.86 | 1.82 | 42.7 | 0.759 | 1.15 | Activity (HL-60 [18]): Active; Activity (HL-60 [5]): 22%; Activity (HL-60 [19]): Active; Activity (HL-60 [20]): Active; Activity (HL-60 [21]): Active; Activity [22]: Active; Activity (HL-60 [23]): Dose-dependent effect; Activity (HL-60 [7]): 485; Activity (HL-60 [24]): Active |
| Cc1cn2c(/C=N/NC3=NCCN3)c(-c3ccc(Cl)c([N+](=O)[O-])c3)nc2s1 | 15 | 31.3 | 1.55 | 6.03 | 0.676 | 53.7 | 0.977 | 2.4 | 1.2 | 10 | 1.07 | 4.27 | 1.45 | 3.72 | 1.41 | 3.39 | 1.82 | 7.59 | 1.15 | 2.95 | TGI (Leukemia cell): 6.17 µM; Activity (HL-60 [5]): 11.9%; Activity (HL-60 [7]): 780 |
| Cc1nn2c(/C=N/NC(=N)N)c(-c3ccc(Cl)c([N+](=O)[O-])c3)nc2s1 | 16.5 | 29.9 | 3.31 | 11.5 | 0.575 | 53.6 | 1.45 | 2.95 | 0.646 | 2.82 | 1.23 | 9.77 | 1.23 | 3.63 | 1.48 | 4.27 | 1.02 | 6.92 | 1.1 | 2.63 | Activity (HL-60 [18]): Active; TGI (Leukemia cell): 3.63 µM; Activity (HL-60 [5]): 31%; Activity (HL-60 [19]): Active; Activity (HL-60 [20]): Active; Activity (HL-60 [21]): Active; Activity [22]: Active; Activity (HL-60 [23]): Dose-dependent effect; Activity (HL-60 [7]): 410; Activity (HL-60 [24]): Active |
